Where a SMILES comes first, the peptide text is derived from it. [ ]: non-standard residue; d: D form. Dap = NC[C@H](N)C(=O)O
Tests used:
Acinetobacter baumannii [1] = assay: Antibacterial activity against Acinetobacter baumannii 649 measured after 24 hrs in presence of 25% human serum by microtiter dilution method; format: functional; conditions: Acinetobacter baumannii, 649, 24 h
Outline: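 Blood strain 649 was tested by MH broth microdilution with and without 25% (v/v) human serum added to the medium. The test used a final inoculum of 5 × 10^5 cfu/mL and incubation at 37 °C. The ratio is the MIC in serum over the MIC in MH alone.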

[2] = Therapeutic index, ratio of HC50 for human RBC to MIC for polymyxin B/colistin-resistant Acinetobacter baumannii M89963; format: toxicity; conditions: human red blood cells, read-out: TI
Outline: (§1)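 T.I. = HC50/MIC. For HC50, peptide (quantified by amino acid analysis) was two-fold serially diluted over 12 concentrations up to 1000 μg/mL. It was incubated with 1% fresh human erythrocytes in PBS, pH 7.4, for 18 h at 37 °C. After 800g centrifugation, hemoglobin was read at 570 nm against water (100%) and no-peptide (0%) controls. HC50 came from a lysis-versus-concentration plot, average of 3 replicates.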

Acinetobacter baumannii [3] = assay: Antibacterial activity against Acinetobacter baumannii 649 measured after 24 hrs by microtiter dilution method; format: functional; conditions: Acinetobacter baumannii, 649, 24 h
Outline: (§2)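 Broth microdilution in Mueller-Hinton (MH) medium. […] Plates were incubated 24 h at 37 °C. MIC was the lowest peptide concentration that inhibited growth, based on three sets of replicates.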

[4] = Therapeutic index, ratio of HC50 for human RBC to MIC for polymyxin B/colistin-resistant Acinetobacter baumannii M89955; format: toxicity; conditions: human red blood cells, read-out: TI; outline: as §1
[5] = Therapeutic index, ratio of HC50 for human RBC to MIC for polymyxin B/colistin-resistant Acinetobacter baumannii M89953; format: toxicity; conditions: human red blood cells, read-out: TI; outline: as §1
[6] = Therapeutic index, ratio of HC50 for human RBC to MIC for polymyxin B/colistin-resistant Acinetobacter baumannii M89951; format: toxicity; conditions: human red blood cells, read-out: TI; outline: as §1
[7] = Therapeutic index, ratio of HC50 for human RBC to MIC for polymyxin B/colistin-resistant Acinetobacter baumannii M89952; format: toxicity; conditions: human red blood cells, read-out: TI; outline: as §1
[8] = Therapeutic index, ratio of HC50 for human RBC to MIC for polymyxin B/colistin-resistant Acinetobacter baumannii M89949; format: toxicity; conditions: human red blood cells, read-out: TI; outline: as §1
[9] = Hemolytic activity against human RBC measured after 18 hrs by spectrophotometric method; format: ADME, cell-based, Erythrocyte; conditions: human red blood cells (erythrocytes)
Outline: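 Peptide (amount by amino acid analysis), two-fold serial dilutions at 12 concentrations up to 1000 μg/mL, with 1% human erythrocytes in PBS pH 7.4, 37 °C, 18 h. Unlysed cells removed by centrifugation (800g); hemoglobin read at 570 nm. Water-lysed cells = 100%, no-peptide cells = 0%. HC50 from plot of % lysis vs concentration (μM), average of 3 replicates.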

[10] = Therapeutic index, ratio of HC50 for human RBC to MIC for polymyxin B/colistin-resistant Acinetobacter baumannii M89941; format: toxicity; conditions: human red blood cells, read-out: TI; outline: as §1
Acinetobacter baumannii [11] = assay: Antibacterial activity against Acinetobacter baumannii isolate 1001611 measured after 24 hrs by microtiter dilution method; format: functional; conditions: isolate 1001611, 24 h; outline: as §2
Acinetobacter baumannii [12] = assay: Antibacterial activity against Acinetobacter baumannii isolate 1007660 measured after 24 hrs by microtiter dilution method; format: functional; conditions: isolate 1007660, 24 h; outline: as §2
Acinetobacter baumannii [13] = assay: Antibacterial activity against Acinetobacter baumannii isolate 1021371 measured after 24 hrs by microtiter dilution method; format: functional; conditions: isolate 1021371, 24 h; outline: as §2
Acinetobacter baumannii [14] = assay: Antibacterial activity against Acinetobacter baumannii isolate 952654 measured after 24 hrs by microtiter dilution method; format: functional; conditions: isolate 952654, 24 h; outline: as §2
Acinetobacter baumannii [15] = assay: Antibacterial activity against Acinetobacter baumannii isolate 9383370 measured after 24 hrs by microtiter dilution method; format: functional; conditions: isolate 9383370, 24 h; outline: as §2
Acinetobacter baumannii [16] = assay: Antibacterial activity against Acinetobacter baumannii isolate 961997 measured after 24 hrs by microtiter dilution method; format: functional; conditions: isolate 961997, 24 h; outline: as §2
Acinetobacter baumannii [17] = assay: Antibacterial activity against Acinetobacter baumannii isolate 1002956 measured after 24 hrs by microtiter dilution method; format: functional; conditions: isolate 1002956, 24 h; outline: as §2
Acinetobacter baumannii [18] = assay: Antibacterial activity against Acinetobacter baumannii isolate 977751 measured after 24 hrs by microtiter dilution method; format: functional; conditions: isolate 977751, 24 h; outline: as §2
Acinetobacter baumannii [19] = assay: Antibacterial activity against Acinetobacter baumannii isolate 1035166 measured after 24 hrs by microtiter dilution method; format: functional; conditions: isolate 1035166, 24 h; outline: as §2
Acinetobacter baumannii [20] = assay: Antibacterial activity against Acinetobacter baumannii isolate 1010282 measured after 24 hrs by microtiter dilution method; format: functional; conditions: isolate 1010282, 24 h; outline: as §2
Acinetobacter baumannii [21] = assay: Antibacterial activity against Acinetobacter baumannii isolate 1010245 measured after 24 hrs by microtiter dilution method; format: functional; conditions: isolate 1010245, 24 h; outline: as §2
Acinetobacter baumannii [22] = assay: Antibacterial activity against Acinetobacter baumannii isolate 1017395 measured after 24 hrs by microtiter dilution method; format: functional; conditions: isolate 1017395, 24 h; outline: as §2
Acinetobacter baumannii [23] = assay: Antibacterial activity against Acinetobacter baumannii isolate 968886 measured after 24 hrs by microtiter dilution method; format: functional; conditions: isolate 968886, 24 h; outline: as §2
Acinetobacter baumannii [24] = assay: Antibacterial activity against Acinetobacter baumannii isolate 964304 measured after 24 hrs by microtiter dilution method; format: functional; conditions: isolate 964304, 24 h; outline: as §2
Acinetobacter baumannii [25] = assay: Antibacterial activity against Acinetobacter baumannii isolate 963659 measured after 24 hrs by microtiter dilution method; format: functional; conditions: isolate 963659, 24 h; outline: as §2
Acinetobacter baumannii [26] = assay: Antibacterial activity against Acinetobacter baumannii isolate 963618 measured after 24 hrs by microtiter dilution method; format: functional; conditions: isolate 963618, 24 h; outline: as §2
Acinetobacter baumannii [27] = assay: Antibacterial activity against Acinetobacter baumannii isolate 1018887 measured after 24 hrs by microtiter dilution method; format: functional; conditions: isolate 1018887, 24 h; outline: as §2
Acinetobacter baumannii [28] = assay: Antibacterial activity against Acinetobacter baumannii isolate 1035794 measured after 24 hrs by microtiter dilution method; format: functional; conditions: isolate 1035794, 24 h; outline: as §2
Acinetobacter baumannii [29] = assay: Antibacterial activity against Acinetobacter baumannii isolate 981650 measured after 24 hrs by microtiter dilution method; format: functional; conditions: isolate 981650, 24 h; outline: as §2
Acinetobacter baumannii [30] = assay: Antibacterial activity against Acinetobacter baumannii isolate 965463 measured after 24 hrs by microtiter dilution method; format: functional; conditions: isolate 965463, 24 h; outline: as §2
Acinetobacter baumannii [31] = assay: Antibacterial activity against polymyxin B/colistin-resistant Acinetobacter baumannii M89963 measured after 24 hrs by microtiter dilution method; format: functional; conditions: M89963, 24 h; outline: as §2
Acinetobacter baumannii [32] = assay: Antibacterial activity against polymyxin B/colistin-resistant Acinetobacter baumannii M89955 measured after 24 hrs by microtiter dilution method; format: functional; conditions: M89955, 24 h; outline: as §2
Acinetobacter baumannii [33] = assay: Antibacterial activity against polymyxin B/colistin-resistant Acinetobacter baumannii M89953 measured after 24 hrs by microtiter dilution method; format: functional; conditions: M89953, 24 h; outline: as §2
Acinetobacter baumannii [34] = assay: Antibacterial activity against polymyxin B/colistin-resistant Acinetobacter baumannii M89952 measured after 24 hrs by microtiter dilution method; format: functional; conditions: M89952, 24 h; outline: as §2
Acinetobacter baumannii [35] = assay: Antibacterial activity against polymyxin B/colistin-resistant Acinetobacter baumannii M89951 measured after 24 hrs by microtiter dilution method; format: functional; conditions: M89951, 24 h; outline: as §2
Acinetobacter baumannii [36] = assay: Antibacterial activity against polymyxin B/colistin-resistant Acinetobacter baumannii M89949 measured after 24 hrs by microtiter dilution method; format: functional; conditions: M89949, 24 h; outline: as §2
Acinetobacter baumannii [37] = assay: Antibacterial activity against polymyxin B/colistin-resistant Acinetobacter baumannii M89941 measured after 24 hrs by microtiter dilution method; format: functional; conditions: M89941, 24 h; outline: as §2

CC(=O)N[C@H](CCCCN)C(=O)N[C@H](CC(C)C)C(=O)N[C@@H](CN)C(=O)N[C@H](CO)C(=O)N[C@H](CC(C)C)C(=O)N[C@H](CC(C)C)C(=O)N[C@@H](CN)C(=O)N[C@@H](C(=O)N[C@H](CC(C)C)C(=O)N[C@H](CO)C(=O)N[C@@H](CN)C(=O)N[C@H](C)C(=O)N[C@H](CCCCN)C(=O)N[C@H](C)C(=O)N[C@H](C)C(=O)N[C@H](CCCCN)C(=O)N[C@H](CC(C)C)C(=O)N[C@@H](CN)C(=O)N[C@@H](C(=O)N[C@H](CC(C)C)C(=O)N[C@H](CC(C)C)C(=O)N[C@@H](CN)C(=O)N[C@H](C)C(=O)N[C@H](CC(C)C)C(=O)N[C@H](CO)C(=O)N[C@@H](CN)C(N)=O)[C@H](C)O)[C@H](C)O (Ac-[dK][dL][Dap][dS][dL][dL][Dap][dT][dL][dS][Dap][dA][dK][dA][dA][dK][dL][Dap][dT][dL][dL][Dap][dA][dL][dS][Dap]-NH2)
0.4 µM: MIC (Acinetobacter baumannii [11])
> 957: selectivity ratio [2] | selectivity ratio [4] | selectivity ratio [5] | selectivity ratio [6] | selectivity ratio [7] | selectivity ratio [8] | selectivity ratio [10]
3 µM: MIC (Acinetobacter baumannii [1]) | MIC (Acinetobacter baumannii [33]) | MIC (Acinetobacter baumannii [35])
> 1.15 mM: HC50 at 18 h [9]
1.5 µM: MIC (Acinetobacter baumannii [13]) | MIC (Acinetobacter baumannii [14]) | MIC (Acinetobacter baumannii [16]) | MIC (Acinetobacter baumannii [22]) | MIC (Acinetobacter baumannii [23]) | MIC (Acinetobacter baumannii [24]) | MIC (Acinetobacter baumannii [25]) | MIC (Acinetobacter baumannii [30]) | MIC (Acinetobacter baumannii [31])
0.8 µM: MIC (Acinetobacter baumannii [3]) | MIC (Acinetobacter baumannii [12]) | MIC (Acinetobacter baumannii [15]) | MIC (Acinetobacter baumannii [17]) | MIC (Acinetobacter baumannii [18]) | MIC (Acinetobacter baumannii [19]) | MIC (Acinetobacter baumannii [20]) | MIC (Acinetobacter baumannii [21]) | MIC (Acinetobacter baumannii [26]) | MIC (Acinetobacter baumannii [27]) | MIC (Acinetobacter baumannii [28]) | MIC (Acinetobacter baumannii [29]) | MIC (Acinetobacter baumannii [32]) | MIC (Acinetobacter baumannii [34]) | MIC (Acinetobacter baumannii [36]) | MIC (Acinetobacter baumannii [37])
